Published values pooled from the literature.
Compare with care: the assays were run in different laboratories.
ABL1 F317I non-phosphorylated: Tyrosine-protein kinase ABL1, non-phosphorylated (ABL1, Homo sapiens, UniProt P00519, F317I)
ABL1 H396P non-phosphorylated: Tyrosine-protein kinase ABL1, non-phosphorylated (ABL1, Homo sapiens, UniProt P00519, H396P)
ABL1 M351T phosphorylated: Tyrosine-protein kinase ABL1, phosphorylated (ABL1, Homo sapiens, UniProt P00519, M351T)
ABL1 F317I phosphorylated: Tyrosine-protein kinase ABL1, phosphorylated (ABL1, Homo sapiens, UniProt P00519, F317I)
ABL1 F317L phosphorylated: Tyrosine-protein kinase ABL1, phosphorylated (ABL1, Homo sapiens, UniProt P00519, F317L)
ABL1 T315I non-phosphorylated: Tyrosine-protein kinase ABL1, non-phosphorylated (ABL1, Homo sapiens, UniProt P00519, T315I)
ABL1 F317L non-phosphorylated: Tyrosine-protein kinase ABL1, non-phosphorylated (ABL1, Homo sapiens, UniProt P00519, F317L)
ABL1 E255K: Tyrosine-protein kinase ABL1 (ABL1, Homo sapiens, UniProt P00519, E255K)
ABL1 T315I phosphorylated: Tyrosine-protein kinase ABL1, phosphorylated (ABL1, Homo sapiens, UniProt P00519, T315I)
ABL1 non-phosphorylated: Tyrosine-protein kinase ABL1, non-phosphorylated (ABL1, Homo sapiens, UniProt P00519)
ABL1 E255K phosphorylated: Tyrosine-protein kinase ABL1, phosphorylated (ABL1, Homo sapiens, UniProt P00519, E255K)

Compound	target	test	setting	remaining binding [%]
C[C@@H](c1ccc(-n2cnc3c(N)ncnc32)cc1)N1CCc2nn(C)c(Cc3ccccc3)c2C1=O	ABL1 F317I non-phosphorylated	binding, competition with immobilised ligand	0.1 µM	40
c1cncc(-c2cccc(Nc3nccc(NC4CCCCC4)n3)c2)c1	ABL1 H396P non-phosphorylated	binding, competition with immobilised ligand	10 µM	9
CS(=O)(=O)c1cc(C2(NC(=O)c3cncc4c3cnn4-c3ccc(F)cc3)CC2)ccn1	ABL1 M351T phosphorylated	cell-free assay, competition with immobilised ligand	1 µM	92
O=C(NCCCN1CCOCC1)c1ccc(Nc2ncc(Cl)c(-c3ccc(Cl)s3)n2)cc1	ABL1 F317I phosphorylated	binding, competition with immobilised ligand	1 µM	99
Cc1cc(-n2nc(Cc3cc(F)cc(C(F)(F)F)c3)nc2C)ccc1C(N)=O	ABL1 F317L phosphorylated	cell-free assay, competition with immobilised ligand	1 µM	100
C=CC(=O)N1CCC(C(=O)NCC(=O)N2CCN(c3nc(-c4cnc(N)nc4C(F)F)nc(N4CCOCC4)n3)CC2)CC1	ABL1 T315I non-phosphorylated	binding, competition with immobilised ligand	1 µM	71
N[C@H]1CCN(c2nccc(-c3cnn4ncccc34)n2)C1	Tyrosine-protein kinase ABL1 (ABL1, Homo sapiens, UniProt P00519, M351T)	binding	1 µM	100
O=C(Nc1c[nH]nc1C(=O)NC1CCNCC1)c1cc(F)cc(F)c1	ABL1 M351T phosphorylated	binding, competition with immobilised ligand	1 µM	100
O=C(N[C@H]1CCCCC/C=C\C2C[C@@]2(C(=O)O)NC(=O)[C@@H]2C[C@@H](Oc3ccncc3)CN2C1=O)OC1CCCC1 (stereo partly shown)	ABL1 M351T phosphorylated	binding, competition with immobilised ligand	1 µM	89
COc1ncc2cc3ccccc3nc2c1C#N	ABL1 F317L non-phosphorylated	cell-free assay, competition with immobilised ligand	5 µM	100
CN(c1nccc(-c2cnn3ncccc23)n1)C1CC1	ABL1 E255K	binding	1 µM	100
Cc1cnc(Nc2ccc(C(=O)N3CCC(N4CCCC4)CC3)cc2)nc1-c1cc2ccccc2s1	ABL1 T315I phosphorylated	binding, competition with immobilised ligand	1 µM	2.1
CN(CCCC(F)(F)F)c1nccc(-c2cnn3ncccc23)n1	ABL1 non-phosphorylated	binding, competition with immobilised ligand	1 µM	76
C[C@H](c1ccc(F)cc1)N(Cc1cccc(C(=O)O)c1)C(=O)c1cnc2ccccc2c1	ABL1 T315I non-phosphorylated	cell-free assay, competition with immobilised ligand	1 µM	85
CN(C)c1ncc(F)c(-c2cnn3ncccc23)n1	Tyrosine-protein kinase ABL1 (ABL1, Homo sapiens, UniProt P00519, H396P)	binding	1 µM	80
CN(C)C(=O)Cn1cc(-c2nc(C3(c4ccc(-c5cnc(N)nc5)cc4)CC3)no2)cn1	ABL1 E255K phosphorylated	binding, competition with immobilised ligand	1 µM	100

Compound	target	test	setting	remaining binding [%]
O=C(c1ccc(Nc2nccc(-c3cc4ccccc4s3)n2)cc1)N1CCC(N2CCCC2)CC1	ABL1 T315I non-phosphorylated	binding, competition with immobilised ligand	1 µM	2
O=C(NCC1CCOCC1)c1n[nH]cc1NC(=O)c1c(F)cccc1F	ABL1 T315I phosphorylated	binding, competition with immobilised ligand	1 µM	91
CO[C@H]1CC[C@H](CNc2ccc(S(=O)(=O)NC(=O)c3ccc(N4CCN(CC5=C(c6ccc(Cl)cc6)CC(C)(C)CC5)CC4)cc3Oc3cnc4[nH]ccc4c3)cc2[N+](=O)[O-])CC1	ABL1 non-phosphorylated	cell-free assay, competition with immobilised ligand	1 µM	71
CNC(=O)[C@@H]1CC[C@@H](n2c(-c3ccc4cnccc4c3)nc3ccc(C(=O)NCc4cccc(C(N)=O)c4)cc32)C1	ABL1 H396P non-phosphorylated	binding, competition with immobilised ligand	1 µM	86
O=C1NC(c2ccccn2)Sc2ccccc21 (stereo not shown)	Tyrosine-protein kinase ABL1, phosphorylated (ABL1, Homo sapiens, UniProt P00519)	cell-free assay, competition with immobilised ligand	1 µM	72
C[C@@H]1CCN(c2nccc(-c3cnn4ncccc34)n2)C1	Tyrosine-protein kinase ABL1 (ABL1, Homo sapiens, UniProt P00519, Q252H)	binding	1 µM	81
CS(=O)(=O)NCC[C@H](NC(=O)c1cncc2c1cnn2-c1ccc(F)cc1)c1ccnc(S(C)(=O)=O)c1	ABL1 E255K phosphorylated	binding, competition with immobilised ligand	1 µM	93
COc1cnc(Nc2cccc(S(N)(=O)=O)c2)nc1N1CCN(c2ccccc2)C(=O)C1	ABL1 T315I non-phosphorylated	binding, competition with immobilised ligand	1 µM	83
Cc1cnn2ncc(-c3ccnc(N(C)C)n3)c2c1	ABL1 E255K	binding	1 µM	100
O=C(c1ccc(Nc2ncc(Cl)c(-c3ccc(Cl)s3)n2)cc1)N1CCC(N2CCCC2)CC1	ABL1 F317L phosphorylated	binding, competition with immobilised ligand	1 µM	58
CCN1CCN(Cc2ccc(C(=O)Nc3ccc(C)c(Oc4ccc5c(c4)CC(=O)N5)c3)cc2C(F)(F)F)CC1	ABL1 F317L non-phosphorylated	binding, competition with immobilised ligand	1 µM	2.9
O=C(c1ccc(Nc2ncc(Cl)c(-c3cc4ccccc4s3)n2)cc1)N1CCC(N2CCCC2)CC1	ABL1 non-phosphorylated	binding, competition with immobilised ligand	1 µM	17
Nc1ncc2c(n1)-c1c([nH]c3ccc(C#CC4CC4)cc13)CCCC2	ABL1 H396P non-phosphorylated	binding, competition with immobilised ligand	1 µM	93
COc1cnc(Nc2cccc(S(N)(=O)=O)c2)nc1N1CCN(c2ccccc2)CC1	ABL1 F317I phosphorylated	binding, competition with immobilised ligand	1 µM	98
O=C(NCCCN1CCOCC1)c1ccc(Nc2nccc(-c3cc4ccccc4s3)n2)cc1	ABL1 F317I non-phosphorylated	binding, competition with immobilised ligand	1 µM	100
